In ChEMBL document CHEMBL4196113, “Discovery of a First-in-Class Gut-Restricted RET Kinase Inhibitor as a Clinical Candidate for the Treatment of IBS” (ACS Med Chem Lett, 2018):
Values after ≈ are worked out from the molar mass of the structure shown. Active and inactive are the calls of the source. No cut-off for these calls is given here.

Assays:
[1] = target: Vascular endothelial growth factor receptor 2 (Homo sapiens, UniProt P35968); assay: Inhibition of human KDR using cisbio TK biotin-peptide as substrate preincubated for 30 mins followed by substrate addition measured after 30 mins by HTRF assay
[2] = tested on: Salmonella typhimurium; assay: Genotoxicity in Salmonella typhimurium TA98 by Ames test; type: toxicity, organism-based; settings: salmonella enterica subsp. enterica serovar typhimurium
[3] = target: Proto-oncogene tyrosine-protein kinase receptor Ret (Rattus norvegicus, UniProt G3V9H8); assay: Binding affinity to RET in Sprague-Dawley rat colon tissue cell lysate using sepharose beads incubated for 45 mins by LC-MS/MS based chemoproteomics assay
Outline: (§1)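 Colon tissue was isolated from rats and analysed by kinobead chemoproteomics. Compound competed with the beads for kinase binding. Apparent affinity is reported as pKdapp and converted to Kd.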

[4] = target: T1, Epithelial discoidin domain-containing receptor 1 (Rattus norvegicus, UniProt Q63474); assay: Binding affinity to DDR1 in Sprague-Dawley rat colon tissue cell lysate using sepharose beads incubated for 45 mins by LC-MS/MS based chemoproteomics assay; outline: as §1
T1 sequence (Q63474 whole entry): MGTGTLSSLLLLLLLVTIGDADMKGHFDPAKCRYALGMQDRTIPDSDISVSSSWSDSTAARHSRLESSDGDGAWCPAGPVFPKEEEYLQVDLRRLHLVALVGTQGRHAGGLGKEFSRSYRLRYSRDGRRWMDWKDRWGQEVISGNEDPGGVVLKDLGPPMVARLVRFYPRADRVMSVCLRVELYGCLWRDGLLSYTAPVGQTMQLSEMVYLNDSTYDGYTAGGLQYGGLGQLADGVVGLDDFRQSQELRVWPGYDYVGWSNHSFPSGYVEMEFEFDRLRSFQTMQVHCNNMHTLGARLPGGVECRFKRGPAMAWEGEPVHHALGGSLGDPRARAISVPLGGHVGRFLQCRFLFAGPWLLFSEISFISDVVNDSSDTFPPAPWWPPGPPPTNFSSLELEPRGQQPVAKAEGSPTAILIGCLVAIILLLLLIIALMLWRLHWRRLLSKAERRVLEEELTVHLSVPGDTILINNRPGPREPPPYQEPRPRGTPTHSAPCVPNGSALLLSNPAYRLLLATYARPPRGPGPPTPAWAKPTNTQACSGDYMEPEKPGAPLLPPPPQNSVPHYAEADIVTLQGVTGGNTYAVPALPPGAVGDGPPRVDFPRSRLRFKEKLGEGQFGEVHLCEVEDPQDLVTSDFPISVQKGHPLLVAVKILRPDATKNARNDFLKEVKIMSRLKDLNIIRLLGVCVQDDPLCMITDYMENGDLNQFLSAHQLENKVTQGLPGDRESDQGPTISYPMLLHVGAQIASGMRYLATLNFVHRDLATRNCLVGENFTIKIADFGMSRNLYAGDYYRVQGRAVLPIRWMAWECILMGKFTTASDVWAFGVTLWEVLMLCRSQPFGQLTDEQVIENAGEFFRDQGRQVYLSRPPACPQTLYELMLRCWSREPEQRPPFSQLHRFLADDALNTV

[5] = Binding affinity to DDR2 in Sprague-Dawley rat colon tissue cell lysate using sepharose beads incubated for 45 mins by LC-MS/MS based chemoproteomics assay; outline: as §1
[6] = Solubility of the compound by CLND method; type: physicochemical
Outline: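 Kinetic solubility was measured by chemiluminescent nitrogen detection.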

[7] = Solubility of the compound in FaSSIF after 4 hrs; type: physicochemical
Outline: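 Solubility was measured in fasted state simulated intestinal fluid after 4 h.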

[8] = AUC in Sprague-Dawley rat at 0.06 mg/kg, iv administered via bolus; type: ADME, organism-based; settings: in vivo
Outline: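 Male Sprague–Dawley rats received a single IV bolus. Compound was formulated as a clear solution at 0.04 mg/mL in DMSO/6% HP-beta-CD (5:95), pH 7. AUC was derived from the plasma concentration–time curve.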

[9] = Cmax in colon contents of Sprague-Dawley rat at 10 mg/kg, po bid administered 7 doses over 3.5 days; type: ADME, organism-based, Colon content; design: dose 10 mg/kg, route oral
Outline: (§2)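 Satellite rats from the colonic hypersensitivity dosing regimen received 10 mg/kg orally twice daily, seven doses over 3.5 days. Concentrations were measured in colon contents, duodenum, jejunum, ileum, colon tissue homogenate and plasma. Cmax (ng/mL) and Tmax (h) were taken from the full time–concentration profiles.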

[10] = Cmax in duodenum of Sprague-Dawley rat at 10 mg/kg, po bid administered 7 doses over 3.5 days; type: ADME, organism-based; design: dose 10 mg/kg, route oral; outline: as §2
[11] = Cmax in jejunum of Sprague-Dawley rat at 10 mg/kg, po bid administered 7 doses over 3.5 days; type: ADME, organism-based; design: dose 10 mg/kg, route oral; outline: as §2
[12] = Cmax in ileum of Sprague-Dawley rat at 10 mg/kg, po bid administered 7 doses over 3.5 days; type: ADME, organism-based; design: dose 10 mg/kg, route oral; outline: as §2
[13] = Cmax in colon of Sprague-Dawley rat at 10 mg/kg, po bid administered 7 doses over 3.5 days; type: ADME, organism-based; design: dose 10 mg/kg, route oral; outline: as §2
[14] = Cmax in plasma of Sprague-Dawley rat at 10 mg/kg, po bid administered 7 doses over 3.5 days; type: ADME, organism-based; design: dose 10 mg/kg, route oral; outline: as §2
[15] = Tmax in colon contents of Sprague-Dawley rat at 10 mg/kg, po bid administered 7 doses over 3.5 days; type: ADME, organism-based, Colon content; outline: as §2
[16] = Tmax in duodenum of Sprague-Dawley rat at 10 mg/kg, po bid administered 7 doses over 3.5 days; type: ADME, organism-based; outline: as §2
[17] = Tmax in jejunum of Sprague-Dawley rat at 10 mg/kg, po bid administered 7 doses over 3.5 days; type: ADME, organism-based; outline: as §2
[18] = Tmax in ileum of Sprague-Dawley rat at 10 mg/kg, po bid administered 7 doses over 3.5 days; type: ADME, organism-based; outline: as §2
[19] = Tmax in colon of Sprague-Dawley rat at 10 mg/kg, po bid administered 7 doses over 3.5 days; type: ADME, organism-based; outline: as §2
[20] = Tmax in plasma of Sprague-Dawley rat at 10 mg/kg, po bid administered 7 doses over 3.5 days; type: ADME, organism-based; outline: as §2
[21] = tested on: Rattus norvegicus; assay: Reduction in acetic acid-induced acute visceral afferent neuron sensitization in Sprague-Dawley rat acute colonic hypersensitivity model assessed as decrease in visceromotor response to colorectal distension by measuring number of abdominal contractions at 10 mg/kg, po bid administered for 3.5 days followed by acetic acid induction for 60 mins administered 5 mins post last compound dose and measured for 10 mins; type: functional, organism-based
Outline: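 Acetic acid enema at low concentration gave a transient, noninflammatory sensitization of colonic afferents. Colorectal distension then evoked a visceromotor response, scored visually as abdominal contractions. Rats (n = 7 per group) were dosed orally at 10 mg/kg twice daily for 3.5 days and compared with acetic acid/vehicle controls. Analysis used repeated-measure two-way ANOVA with Bonferroni post-test.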

Chain of Vascular endothelial growth factor receptor 2 (P35968 whole entry): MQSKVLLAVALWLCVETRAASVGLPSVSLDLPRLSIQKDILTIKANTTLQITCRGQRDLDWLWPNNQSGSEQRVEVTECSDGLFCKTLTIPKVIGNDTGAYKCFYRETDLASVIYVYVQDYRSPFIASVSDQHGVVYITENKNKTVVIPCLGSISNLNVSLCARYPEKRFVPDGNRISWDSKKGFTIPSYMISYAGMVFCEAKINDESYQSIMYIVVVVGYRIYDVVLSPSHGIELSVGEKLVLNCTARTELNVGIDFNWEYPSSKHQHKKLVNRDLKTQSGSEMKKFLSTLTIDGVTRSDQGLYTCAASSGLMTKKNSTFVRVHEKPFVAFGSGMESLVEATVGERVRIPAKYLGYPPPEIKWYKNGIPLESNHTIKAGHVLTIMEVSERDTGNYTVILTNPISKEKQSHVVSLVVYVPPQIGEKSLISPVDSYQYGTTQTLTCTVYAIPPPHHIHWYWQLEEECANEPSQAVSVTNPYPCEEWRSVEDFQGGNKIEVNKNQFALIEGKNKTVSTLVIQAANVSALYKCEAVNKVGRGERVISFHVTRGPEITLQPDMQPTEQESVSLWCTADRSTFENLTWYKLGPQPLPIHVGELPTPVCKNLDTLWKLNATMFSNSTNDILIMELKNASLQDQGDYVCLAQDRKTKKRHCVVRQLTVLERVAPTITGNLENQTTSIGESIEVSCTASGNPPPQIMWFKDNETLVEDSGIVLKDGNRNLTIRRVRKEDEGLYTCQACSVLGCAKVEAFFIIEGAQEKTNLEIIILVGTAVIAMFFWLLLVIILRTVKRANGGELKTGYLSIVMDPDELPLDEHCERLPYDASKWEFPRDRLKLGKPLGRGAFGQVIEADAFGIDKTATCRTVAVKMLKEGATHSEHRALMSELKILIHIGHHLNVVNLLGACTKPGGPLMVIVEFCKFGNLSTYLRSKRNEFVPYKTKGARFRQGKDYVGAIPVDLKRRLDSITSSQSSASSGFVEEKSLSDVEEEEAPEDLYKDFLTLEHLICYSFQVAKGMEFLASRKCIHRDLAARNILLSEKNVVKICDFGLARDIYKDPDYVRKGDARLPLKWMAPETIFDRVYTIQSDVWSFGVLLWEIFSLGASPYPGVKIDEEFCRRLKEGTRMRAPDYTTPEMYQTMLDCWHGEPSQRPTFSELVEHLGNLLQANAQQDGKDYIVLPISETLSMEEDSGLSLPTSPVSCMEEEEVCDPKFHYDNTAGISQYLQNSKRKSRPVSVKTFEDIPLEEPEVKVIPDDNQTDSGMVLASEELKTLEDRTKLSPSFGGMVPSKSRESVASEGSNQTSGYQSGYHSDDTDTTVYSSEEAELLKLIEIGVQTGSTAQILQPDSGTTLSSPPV
Chain of Proto-oncogene tyrosine-protein kinase receptor Ret (G3V9H8 whole entry): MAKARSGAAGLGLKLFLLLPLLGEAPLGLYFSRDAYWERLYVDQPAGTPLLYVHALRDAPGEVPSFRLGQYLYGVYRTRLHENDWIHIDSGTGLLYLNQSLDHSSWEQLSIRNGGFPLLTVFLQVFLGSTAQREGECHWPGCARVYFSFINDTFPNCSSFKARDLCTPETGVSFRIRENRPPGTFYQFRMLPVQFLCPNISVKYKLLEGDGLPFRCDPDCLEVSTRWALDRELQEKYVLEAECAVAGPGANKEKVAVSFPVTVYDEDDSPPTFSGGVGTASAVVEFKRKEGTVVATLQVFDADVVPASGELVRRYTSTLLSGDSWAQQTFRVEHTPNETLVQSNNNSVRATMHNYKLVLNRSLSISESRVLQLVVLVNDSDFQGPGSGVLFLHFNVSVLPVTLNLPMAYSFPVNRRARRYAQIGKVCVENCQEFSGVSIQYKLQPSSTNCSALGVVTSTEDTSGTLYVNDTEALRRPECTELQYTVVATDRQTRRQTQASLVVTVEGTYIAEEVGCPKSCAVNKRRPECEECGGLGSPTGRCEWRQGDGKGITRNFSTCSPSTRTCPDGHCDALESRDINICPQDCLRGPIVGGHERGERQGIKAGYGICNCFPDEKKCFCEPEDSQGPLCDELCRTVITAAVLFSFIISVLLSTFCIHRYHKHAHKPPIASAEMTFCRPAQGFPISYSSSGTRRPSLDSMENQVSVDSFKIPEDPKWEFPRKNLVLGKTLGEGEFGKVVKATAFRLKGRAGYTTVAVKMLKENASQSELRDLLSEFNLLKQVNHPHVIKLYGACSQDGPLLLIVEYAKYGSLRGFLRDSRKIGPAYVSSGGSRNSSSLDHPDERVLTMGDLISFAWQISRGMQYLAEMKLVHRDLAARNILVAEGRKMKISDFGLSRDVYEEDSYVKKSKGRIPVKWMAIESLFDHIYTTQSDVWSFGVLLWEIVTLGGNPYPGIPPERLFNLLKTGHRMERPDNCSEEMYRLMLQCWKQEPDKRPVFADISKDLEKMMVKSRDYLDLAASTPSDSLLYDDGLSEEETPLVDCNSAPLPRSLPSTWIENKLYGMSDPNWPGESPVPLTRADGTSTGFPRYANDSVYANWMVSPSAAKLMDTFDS

## CCN1CCN(Cc2ccc(NC(=O)Nc3ccc(-c4ccnc(NC)c4)cc3)cc2C(F)(F)F)CC1
[1]
  IC50: > 1000 nM

## COc1cc(-c2ccc(N)c(F)c2)c[nH]c1=O
[2]
  Activity: Toxic

## CCOc1cc(-c2ccc(N)cc2)c[nH]c1=O
[2]
  Activity: Toxic

## CCOc1cc(-c2ccc(N)c(F)c2)c[nH]c1=O
[2]
  Activity: Toxic

## CCN1CCN(Cc2ccc(N)cc2C(F)(F)F)CC1
[2]
  Activity: Toxic

## CCOc1cc(=O)[nH]cc1-c1ccc(CC(=O)Nc2cc(C(C)(C)C(F)(F)F)on2)c(F)c1 [GSK-3179106]
[2]
  Activity: Non-Toxic
[3]
  Kd: 20 nM
[4]
  Kd: 40 nM
[5]
  Kd: 90 nM
[6]
  solubility kinetic: 21 µM (≈ 9.82 µg/mL)
[7]
  solubility at 4 h: 0.4 µg/mL (≈ 0.856 µM)
[8]
  AUC: 102 ng·h/mL
[9]
  Cmax: 288 µg/mL
[10]
  Cmax: 15700 ng/mL
[11]
  Cmax: 12800 ng/mL
[12]
  Cmax: 5520 ng/mL
[13]
  Cmax: 3360 ng/mL
[14]
  Cmax: 40 ng/mL
[15]
  Tmax: 7 h
[16]
  Tmax: 0 h
[17]
  Tmax: 1 h
[18]
  Tmax: 2 h
[19]
  Tmax: 7 h
[20]
  Tmax: 4 h
[21]
  Activity: Active

## CC(C)(c1cc(N)no1)C(F)(F)F
[2]
  Activity: Non-Toxic
